# Compound activity (PubChem)
# SKKanGAS inh – S. pyogenes SKKanGAS growth inhibitors in kanamycin, primary screen, streptokinase expression inhibitor project, SKKanGAS strain, BacTiter-Glo luminescence; 6 h; inhibition, % at 7.5 µM; 300,000 tested, 1.3% active;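 active = mean replicate score, as percent of positive control median, at least 50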;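 also: strain carries kanamycin resistance gene driven by streptokinase promoter and grows in 40 µg/ml kanamycin; loss of luminescence reflects streptokinase promoter inhibition or plain growth inhibition; 0% = median of DMSO wells and 100% = positive control at its reference dose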
# aSyn UTR inh – MLPCN primary screen, SNCA 5' untranslated region; alpha-synuclein 5'UTR reporter, inhibitor activity; inhibition, % (tested at 7.5 µM); 300,000 tested, 0.82% active; in the data active = inhibition above about 60%;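 also: H4 neuroglioblastoma cells stably carrying SNCA 5'UTR luciferase fusion; 0% = DMSO wells and 100% = positive control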
# CSC inhib – cancer stem cell viability inhibitors, primary screen, luminescence | cancer stem cell-like cells viability | inhibition, % at 7.5 µM | 300,000 tested, 1.1% active | AID 2717, 2010; in the data active = inhibition above about 75%; tested in HMLE shEcad cells
# T cruzi inh – inhibitors of intracellular T. cruzi growth, primary screen, luminescence, NIH3T3 host cells | AID 1885, 2009 | inhibition, % (no concentration beside the values) | T. cruzi beta-gal in NIH3T3, 90 h | 300,000 tested, 1.4% active;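 active = mean inhibition across valid replicates above about 55%, limit read from the data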;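 also: signal also drops with host cell toxicity which is not excluded here; 0% = plate median of DMSO wells and 100% = zero luminescence signal; higher percent means less beta-gal luminescence so fewer parasites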
#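 Assay system: NIH/3T3 fibroblasts plus reporter T. cruzi. Amount: NIH/3T3 cells, 5,000 per well. Buffer or medium: DMEM, 2% fetal bovine serum. Doses: compound pinned at 50 nL/well, DMSO. Schedule: ≥90 h infection period, 3 h prior cell attachment. Signal: luminescent β-galactosidase signal after 60 min lysis. Read-out: parasite load inhibition, %.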
# Mdm2-MdmX inh – inhibitors of human Mdm2-MdmX association, primary screen, cell-based, luminescence, split luciferase, SaOS-2, uHTS. Protein Mdm4 (Homo sapiens) + E3 ubiquitin-protein ligase Mdm2 (Homo sapiens), …. 330,000 tested, 3% active. SaOS-2 split-luciferase Mdm2/MdmX complementation. inhibition, % at 8 µM;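 active = inhibition of at least 50% at 8 µM in the primary screen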
# Mdm2-MdmX conf – Mdm2-MdmX complex disruptors, retested hits, confirmation, luminescence, single concentration | inhibition, % at 8 µM | 10,000 tested, 55% active | AID 489028, 2010 | shares compounds with Mdm2-MdmX inh | Mdm2-MdmX binding, luminescent assay; in the data active = inhibition above about 40%
# Full FLuc ctr – full-length luciferase signal inhibition, confirmation, counter-screen for Mdm2/MdmX interaction inhibitor project, cell-based, single concentration, SaOS-2. 6,200 tested, 77% active. inhibition, % at 8 µM. AID 504607, 2011. shares compounds with Mdm2-MdmX inh. SaOS-2 full-length luciferase counterscreen, luminescence;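 active = mean inhibition at 8 µM reaching about 37%, which flags the compound as non-specific, limit read from the data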;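 also: p53-null SaOS-2 cells with luciferase driven by a doxycycline-inducible promoter; compound on cells about two nights before reading with doxycycline added after day one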
# * = called active by the depositor; . = no result shown; ! = not active in a repeat. Shown are actives, neighbours in structure and some others; about 5.4% of the full set was active somewhere.
SMILES,SKKanGAS inh,aSyn UTR inh,CSC inhib,T cruzi inh,Mdm2-MdmX inh,Mdm2-MdmX conf,Full FLuc ctr
CCOc1ccc(N(Cc2cc3ccc(C)cc3[nH]c2=O)S(=O)(=O)c2ccccc2)cc1,16,-35,-14,8,59*,58*,55*
Cc1cc(C)n(-c2nc(Nc3ccccc3)nc(-n3nc(C)cc3C)n2)n1,40,-8,7,-3,13,.,.
O=C(C[C@H]1C/C=C\C[C@H](NC(=O)OCC2c3ccccc3-c3ccccc32)C(=O)O[C@H](c2ccccc2)CNC1=O)N[C@H](CO)Cc1ccccc1,.,.,.,.,78*,47*,56*
Cn1cc([N+](=O)[O-])c(C(=O)Nc2ccc(C3CCCCC3)cc2)n1,12,45,117*,26,59*,27,154*
COC(=O)c1ccc(COC(=O)CNC(=O)c2ccc(C)s2)cc1,.,.,-17,.,-26,.,.
CCCCCCC[C@@H](C/C=C/CCC(=O)N(C)C/C(=C/Cl)C/C(=C\C(=O)N1CC(OC)=CC1=O)OC)OC,.,.,140*,.,60*,-20,.
CC1C(=O)Nc2ccccc2N1C(=O)c1ccc(F)cc1 (stereo unspecified),0,13,-19,6,14,.,.
Cc1cc(N2CCOCC2)nc2ccc(NC(=S)NCCC(C)C)cc12,-1,-14,49,15,15,.,.
Cc1ccccc1NC(=O)Cn1nnc(C(=O)NCc2ccco2)c1N,3,-4,24,-6,-10,.,.
S=c1[nH]nc(-c2ccco2)n1/N=C/C(Cl)=C/c1ccccc1,26,-172,83*,-69,62*,-39,.
COc1ccc(-c2nc(-c3ccc(NC(=O)c4ccncc4)cc3)no2)cc1OC,55*,-155,30,49,70*,82*,81*
O=C(Nc1ccc([N+](=O)[O-])cc1)c1ccc(S(=O)(=O)N2CCCC2)cc1,-2,12,0,10,8,.,.
CC(C)CN(C(=O)COC(=O)CCC(=O)c1ccc(F)cc1)c1c(N)n(Cc2ccccc2)c(=O)[nH]c1=O,33,0,.,0,-23,.,.
COc1cc(O)cc2cc3c(c(O)c12)C(=O)CC(C)(O)O3 (stereo unspecified),.,.,-1,.,57*,53*,60*
O=S(=O)(/N=C(/Nc1ccccc1F)c1ccccc1)c1ccccc1,-4,-10,-7,2,2,.,.
O=C(O)c1ccc(/C=N\Nc2ccc(S(=O)(=O)N3CCOCC3)cc2[N+](=O)[O-])cc1,4,-11,-17,-6,2,.,.
Nc1[nH]n2c(=O)cc(-c3ccccc3)nc2c1N=Nc1ccc(S(N)(=O)=O)cc1,10,11,-8,12,19,.,.
COc1ccc(C(=O)OCC(=O)Nc2nc3c(F)c(F)c(F)cc3s2)cc1OC,-2,-13,16,-10,-1,.,.
COc1ccc(NC(=O)Nc2nnc(-c3ccccc3SCc3ccccc3)s2)cc1,3,21,17,17,23,.,.
COc1ccc(/C(C)=N/NC(=O)c2cccc(S(=O)(=O)N3CCCC3)c2)c(O)c1,11,78*,100*,61*,67*,81*,34
Cc1cc(N/N=C/c2ccccc2O)c2ccccc2n1,-1,-113,22,10,21,.,.
O=C(COC(=O)c1cnccn1)c1cccc([N+](=O)[O-])c1,13,-12,-6,-7,7,.,.
O=[N+]([O-])c1cc(S(=O)(=O)C(F)(F)F)ccc1Sc1nc2ccccc2s1,89*,-11,101*,48,96*,10,.
CCOC(=O)c1c(C)[nH]c(C(C)=O)c1C,0,-6,-13,-25,17,.,.
CC(=O)N1CCN(C(=S)Nc2cc(S(=O)(=O)N3CCOCC3)ccc2Cl)CC1,-19,-8,-3,-4,-19,.,.
SMILES,SKKanGAS inh,aSyn UTR inh,CSC inhib,T cruzi inh,Mdm2-MdmX inh,Mdm2-MdmX conf,Full FLuc ctr
COc1cc(C(=S)N2CCOCC2)cc(OC)c1OC(=O)c1ccc(F)cc1,-5,5,-11,8,10,.,.
O=C(CC1C[C@H](C(=O)N2CCOCC2)[C@@]2(CCC3CCCC3)c3[nH]c4ccccc4c3CCN2C1=O)NCCC1=CCCCC1 (stereo partly specified),.,.,.,.,60*,-16,.
FC(F)(F)c1cccc(NC(=S)NCc2ccc(Cl)cc2)c1,73*,4,59,46,83*,22,.
COc1ccc(NC(C)C(=O)Nc2cccc(S(=O)(=O)N3CCOCC3)c2)cc1OC (stereo unspecified),.,.,4,.,29,.,.
COCCn1c(=NC(=O)c2ccc(S(=O)(=O)N3CCc4ccccc4C3)cc2)sc2cc(OC)ccc21,6,26,.,-19,69*,14,.
NNC(=O)c1[nH]c2ccc(Br)cc2c1-c1ccccc1,9,-13,52,-4,4,.,.
Cc1ccc(-n2nc3c(N4CCC(C(=O)NCCc5ccccc5C)CC4)nnc(C)c3c2C)cc1,0,72*,83*,55*,98*,43*,53*
CCc1ccc(/C=C/C(=O)c2cc(Br)ccc(=O)c2O)cc1,106*,72*,9,33,52*,39,40*
CCCCCCCC(=O)N/N=C/c1ccc([N+](=O)[O-])o1,-1,-18,7,47,6,.,.
CC1CCN(S(=O)(=O)c2ccc3c(c2)C(=NO)c2cc(S(=O)(=O)N4CCC(C)CC4)ccc2-3)CC1,.,.,113*,.,100*,100*,0
O=C1CC(C(=O)Nc2cccc3ccccc23)C2(CCCC2)O1 (stereo unspecified),-7,-21,-16,-9,14,.,.
COc1cc(/C=C/C(=O)OCC(=O)c2ccc(S(=O)(=O)N3CCCCC3)cc2)cc(OC)c1OC,.,.,.,.,56*,34,.
O=[N+]([O-])c1ccc(S(=O)(=O)NCC(c2cccnc2)N2CCc3ccccc3C2)cc1 (stereo unspecified),-16,17,-2,35,7,.,.
COc1ccccc1-c1cc(C(=O)NC2CCN(C)CC2)c2ccc(Cl)c(C)c2n1,-6,101*,108*,59*,99*,68*,37*
Cc1ccc(-c2csc(N/N=C/c3ccco3)n2)cc1,-1,-232,7,19,-113,.,.
O=C(NC(=C(Cl)Cl)S(=O)(=O)c1ccc(Cl)cc1)c1ccccc1,-1,-43,69,-9,62*,58*,13
CCSc1nc(N)c(C#N)c(-c2ccccc2Cl)c1C#N,7,28,-4,2,50*,38,66*
COC(=O)N1C(=O)[C@](c2ccccc2)(C(C)C)N1C(=O)OC,-1,3,11,-25,35,.,.
Cc1onc(-c2ccccc2)c1C(=O)NNC(=O)c1ccccc1,.,.,.,.,-15,.,.
CCOc1cc(-c2cc(-c3ccc(N)cc3)nc(N)c2C#N)ccc1O,38,19,37,21,51*,26,124*
